Compound activity as filed in PubChem.
SKKanGAS inh: S. pyogenes SKKanGAS growth inhibitors in kanamycin, primary screen, streptokinase expression inhibitor project, SKKanGAS strain, BacTiter-Glo luminescence; 300,000 compounds, 1.3% hits; AID 1662, 2009; 6 h; inhibition, % at 7.5 µM;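 active = mean replicate score, as percent of positive control median, at least 50; inconclusive = mean below 50 but one replicate at or above 50; inactive = mean and every replicate below 50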;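 also: strain carries kanamycin resistance gene driven by streptokinase promoter and grows in 40 µg/ml kanamycin; loss of luminescence reflects streptokinase promoter inhibition or plain growth inhibition; 0% = median of DMSO wells and 100% = positive control at its reference dose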
Mdm2 MdmX PPI: inhibitors of human Mdm2-MdmX association, primary screen, cell-based, luminescence, split luciferase, SaOS-2, uHTS; SaOS-2 split-luciferase Mdm2/MdmX complementation; inhibition, % at 8 µM; 330,000 compounds, 3% hits;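 active = inhibition of at least 50% at 8 µM in the primary screen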
Target sequence (O15151 whole entry, looked up): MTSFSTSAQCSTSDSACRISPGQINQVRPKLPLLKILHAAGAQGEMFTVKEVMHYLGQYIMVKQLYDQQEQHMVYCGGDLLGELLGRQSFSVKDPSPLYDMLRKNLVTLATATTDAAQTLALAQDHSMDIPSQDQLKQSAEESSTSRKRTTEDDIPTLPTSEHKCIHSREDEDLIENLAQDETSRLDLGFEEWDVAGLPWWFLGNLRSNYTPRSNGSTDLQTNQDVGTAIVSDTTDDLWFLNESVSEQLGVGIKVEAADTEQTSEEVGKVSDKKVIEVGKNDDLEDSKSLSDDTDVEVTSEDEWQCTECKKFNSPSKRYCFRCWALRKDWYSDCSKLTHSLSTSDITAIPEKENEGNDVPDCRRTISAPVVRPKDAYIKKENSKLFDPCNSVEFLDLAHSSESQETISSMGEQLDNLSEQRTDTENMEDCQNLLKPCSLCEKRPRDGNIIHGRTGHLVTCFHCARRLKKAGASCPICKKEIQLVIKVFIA
Target sequence (Q00987 whole entry, looked up): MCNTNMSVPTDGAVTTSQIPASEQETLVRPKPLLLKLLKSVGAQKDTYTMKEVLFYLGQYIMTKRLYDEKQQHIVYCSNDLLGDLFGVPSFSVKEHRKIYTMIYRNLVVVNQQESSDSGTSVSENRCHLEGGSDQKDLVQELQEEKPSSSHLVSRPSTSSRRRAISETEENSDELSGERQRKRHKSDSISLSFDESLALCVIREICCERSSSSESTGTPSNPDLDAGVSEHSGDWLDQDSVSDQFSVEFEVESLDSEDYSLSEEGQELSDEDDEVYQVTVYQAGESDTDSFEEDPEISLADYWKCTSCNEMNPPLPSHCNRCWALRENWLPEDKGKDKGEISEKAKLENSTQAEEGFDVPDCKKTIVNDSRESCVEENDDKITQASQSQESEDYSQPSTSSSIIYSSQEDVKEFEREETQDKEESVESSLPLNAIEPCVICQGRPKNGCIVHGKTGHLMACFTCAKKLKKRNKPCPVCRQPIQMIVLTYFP
T cruzi repl: inhibitors of intracellular T. cruzi growth, primary screen, luminescence, NIH3T3 host cells. inhibition, % (concentration not given with the values). 300,000 compounds, 1.4% hits. T. cruzi beta-gal in NIH3T3, 90 h. AID 1885, 2009;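 active = mean inhibition across valid replicates above about 55%, limit read from the data; inconclusive = mean below that limit but half or more replicates reach it; inactive = mean below it, under half of replicates reach it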;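 also: signal also drops with host cell toxicity which is not excluded here; 0% = plate median of DMSO wells and 100% = zero luminescence signal; higher percent means less beta-gal luminescence so fewer parasites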
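System: NIH/3T3 fibroblasts plus reporter T. cruzi. Medium: DMEM plus 2% FBS. Probe or stimulus: 5000 reporter trypomastigotes per well. Compound: single 50 nL compound addition per well in DMSO. Incubation: co-culture of at least 90 h after 3 h attachment. Detection: GalScreen β-gal luminescence, detergent lysis, 60 min. Evaluation: parasite load inhibition, %.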
CSC inhib: cancer stem cell viability inhibitors, primary screen, luminescence; cancer stem cell-like cells viability; inhibition, % at 7.5 µM; 300,000 compounds, 1.1% hits; in the data active = inhibition above about 75%; inconclusive = no clear call, values can overlap the other calls; tested in HMLE shEcad cells
Calb FLC: C. albicans growth inhibition with fluconazole, primary screen, CaCi-2 strain, Alamar Blue fluorescence | C. albicans CaCi-2 (fluconazole-resistant clinical isolate) + fluconazole, 48 h | growth inhibition, % (test concentration not listed) | 300,000 compounds, 0.57% hits;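 active = growth inhibition above about 58% in most replicates, limit read from the data, passing the limit was not always enough; inconclusive = exactly half the replicates above a set limit; inactive = most replicates below a set limit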;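 also: all wells also contain fluconazole at 8 µg/ml as a sub-toxic cotreatment; 0% = median of DMSO wells and 100% = median of geldanamycin control wells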
Beta apoptosis: inhibitors of cytokine-induced beta cell apoptosis, primary screen, luminescence; INS-1E cytokine-induced death, ATP luminescence, 48 h; percent of positive-control rescue, neutral wells zero; protection from apoptosis, % (concentration not given with the values); 300,000 compounds, 0.8% hits;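 active = Every replicate reaches about 75%, or at least half do and their mean reaches it too, limit read from the data; inconclusive = At least half of replicates reach the limit but their mean does not; inactive = Under half of replicates reach the limit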;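 also: 0% = cytokine-treated negative control wells and 100% = positive control rescue; higher means more ATP so stronger rescue from cytokine killing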
Mdm2-MdmX conf: Mdm2-MdmX complex disruptors, retested hits, confirmation, luminescence, single concentration | shares compounds with Mdm2 MdmX PPI | Mdm2-MdmX binding, luminescent assay | inhibition, % at 8 µM | 10,000 compounds, 55% hits; in the data active = inhibition above about 40%
Full FLuc ctr: full-length luciferase signal inhibition, confirmation, counter-screen for Mdm2/MdmX interaction inhibitor project, cell-based, single concentration, SaOS-2. 6,200 compounds, 77% hits. SaOS-2 full-length luciferase counterscreen, luminescence. inhibition, % at 8 µM. shares compounds with Mdm2 MdmX PPI;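 active = mean inhibition at 8 µM reaching about 37%, which flags the compound as non-specific, limit read from the data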;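 also: p53-null SaOS-2 cells with luciferase driven by a doxycycline-inducible promoter; compound on cells about two nights before reading with doxycycline added after day one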
Numbers without * were called inactive; ? = inconclusive; . = not tested or not shown. Shown are actives, neighbours in structure and some others; about 5.7% of the full set was active somewhere.

SMILES | SKKanGAS inh | Mdm2 MdmX PPI | T cruzi repl | CSC inhib | Calb FLC | Beta apoptosis | Mdm2-MdmX conf | Full FLuc ctr
Nc1nc(Sc2ccc([N+](=O)[O-])cc2[N+](=O)[O-])n[nH]1 | 2 | 3 | 15 | 4 | -2 | 7 | . | .
Cc1cc(C)c2c(N)c(C(=O)Nc3ccccc3F)sc2n1 | 3 | -55 | 8 | -11 | -6 | -6 | . | .
COc1ccccc1NC(=O)O/N=C(\N)c1ccccc1 | -5 | 8 | 0 | -3 | -4 | 1 | . | .
COc1ccc(OC)c(NC(=O)COC(=O)c2c3c(nc4ccccc24)CCCC3)c1 | 12 | 85* | 26 | 54 | 1 | 18 | 63* | 57*
Cc1ccc(/C=C2\C(=O)ON=C2c2ccccc2)o1 | -4 | 10 | -16 | -9 | -8 | 1 | . | .
Fc1ccccc1/C=N/NC(=S)Nc1ccc(Cl)cc1Cl | -2 | 80* | -72 | 64 | 36 | 13 | 72* | 90*
CC[C@]12c3[nH]c4cc(CCC(=O)N(C)C)ccc4c3CCN1C(=O)[C@@H](CC(=O)NCc1cccc(C(F)(F)F)c1)C[C@@H]2C(=O)N1CCN(C(=O)C2CC2)CC1 | . | 16 | . | . | . | . | . | .
Cc1ccccc1NS(=O)(=O)c1ccc2c3c(cccc13)C(=O)N2C | 15 | 53* | 17 | -10 | 13 | . | 49* | 100*
COc1ccc(Nc2nc(Nc3ccc(OC)cc3)nc(SC3=NCCS3)n2)cc1 | 35 | 74* | 9 | -19 | 9 | 4 | -8 | .
CCOc1ccc(N/C(N)=N/c2nc(CSc3nnc(C)s3)cc(=O)[nH]2)cc1 | 4 | 67* | 21 | ? | 0 | 1 | 56* | 81*
CCC1(CC)Cc2ccccc2C(=O)N1 | 1 | -5 | -4 | -4 | -4 | 3 | . | .
OCCNc1c2ccccc2nc2ccccc12 | 11 | 61* | 59* | 12 | 33 | . | 56* | 37*
CN1CCN(c2ccccc2NC(=O)c2ccc(-c3cccc([N+](=O)[O-])c3)o2)CC1 | -3 | . | 0 | 21 | -3 | 4 | . | .
CC1CCC2(CC1)NC(=O)N(NC(=O)c1cccc(N(C)C)c1)C2=O (stereo not drawn) | . | 16 | . | -2 | . | -7 | . | .
CCc1cc2cc3c(cc2nc1SCC(=O)Nc1nccs1)OCO3 | -20 | 71* | -8 | -8 | 10 | 17 | 20 | .
O=C1/C(=C\c2c(NCCOCCO)nc3ccccn3c2=O)SC(=S)N1Cc1ccco1 | 9 | 54* | -58 | . | 1 | . | 28 | .
CCC1(c2ccc(OC)cc2)NC(=O)N(CC(=O)NC2CCCCC2C)C1=O (stereo not drawn) | . | -5 | . | . | . | 0 | . | .
Cc1ccc(C(C(=O)NCc2ccco2)N(C(=O)CNC(=O)c2cccs2)c2c(C)cc(C)cc2C)cc1 (stereo not drawn) | 8 | 87* | -4 | 32 | 2 | -6 | 53* | 43*
CN(C)C(=O)C(CCN1CCC(O)(c2ccc(Cl)cc2)CC1)(c1ccccc1)c1ccccc1 | 1 | 67* | ? | 10 | . | 7 | 38 | 85*
O=C(c1cccs1)N1N=C(c2ccc(O)cc2)CC1c1ccccc1 (stereo not drawn) | 11 | -4 | -10 | 1 | -6 | 2 | . | .
O=C1NC(=Nc2cccnc2)S/C1=C/c1ccc(F)cc1 | 4 | 51* | -6 | 55 | 5 | -1 | 20 | .
Cc1cc(/C=C2\Sc3ccccc3N2C)cc(C)[n+]1CC1CCCO1 (stereo not drawn) | . | 87* | . | . | . | . | 90* | 21
CSCCC(NC(=O)c1ccco1)C(=O)NC1CCC(C)CC1 (stereo not drawn) | . | -49 | . | -8 | . | 2 | . | .
O=C(COc1ccccc1[N+](=O)[O-])Nc1ccc2c(c1)CCC2 | . | -80 | . | -3 | . | 5 | . | .
CCc1ccc2c(c1)C1(C(=O)N2)N2CCCC2C(C(=O)c2ccc3ccccc3c2)C12C(=O)Nc1ccccc12 (stereo not drawn) | 29 | 91* | 26 | 159* | 5 | 121* | 38 | 91*
SMILES | SKKanGAS inh | Mdm2 MdmX PPI | T cruzi repl | CSC inhib | Calb FLC | Beta apoptosis | Mdm2-MdmX conf | Full FLuc ctr
CNC[C@@H](CC1CCCCC1)NC[C@H](CC(C)C)NCCc1cccc(C(F)(F)F)c1 | 88* | 99* | 47 | 111* | 88* | 112* | 100* | 50*
COc1ccc(Cl)c2sc(NC(=O)C3=COCCO3)nc12 | 16 | 54* | -5 | 6 | 16 | 1 | 24 | .
CCOC(=O)c1c(C)[nH]c(C)c1C(=O)COC(=O)Cc1n[nH]c(=O)c2ccccc12 | . | 29 | . | -16 | . | 1 | . | .
CCc1nnc(NC(=O)C2CCN(c3ncnc4sc(C)c(C)c34)CC2)s1 | . | 53* | . | -3 | . | -11 | 53* | 81*
CC(C)(C)/C(O)=C(/C#N)c1nc2ccccc2[nH]1 | 9 | -9 | -1 | -15 | -5 | 14 | . | .
O=C(CSc1nnc(CNC(=O)c2c(F)cccc2F)o1)NCc1ccccc1Cl | -16 | 16 | -3 | 9 | -3 | -2 | . | .
CCn1c(=O)cc(SCC(=O)Nc2ccc(C)cn2)c2ccccc21 | 0 | 100* | -2 | 64 | -3 | 52 | 70* | 143*
OC(c1cc(-c2ccc(C(F)(F)F)cc2)nc(C(F)(F)F)c1)C1CCCCN1 (stereo not drawn) | 12 | 96* | 56* | 104* | 14 | 108* | 98* | 52*
COc1ccc(/C=N/NC(=O)c2nc(-c3ccccc3)n(-c3ccccc3)n2)c(O)c1 | 5 | 63* | 17 | . | 0 | 103* | 66* | 41*
CC(OC(=O)Cc1ccc(Br)cc1)C(=O)NC1CCCC1 (stereo not drawn) | . | 23 | . | -3 | . | -5 | . | .
COc1ccc(/C(C)=N/NC(=O)c2nnn(-c3nonc3N)c2-c2cccs2)cc1OC | 6 | 59* | 1 | 6 | -10 | 6 | -8 | .
Cc1ccc(C(C(=O)NCc2ccco2)N(C(=O)CNC(=O)c2cccs2)c2c(C)cccc2C)cc1 (stereo not drawn) | 10 | 52* | 9 | 3 | -3 | 36 | 53* | 65*
N#Cc1cc(Oc2cccc3cccnc23)c(-n2nnc3ccccc32)cc1C#N | 7 | 62* | 57* | 5 | 1 | 10 | 18 | .
CC(=O)c1ccc(OCc2ccc(Oc3c(Cl)cccc3[N+](=O)[O-])cc2)cc1 | 11 | 5 | 16 | 15 | 7 | 1 | . | .
CNC(=O)C1CC(=O)N(CCc2ccc(OC)c(OC)c2)C(=Nc2ccc(F)cc2)S1 (stereo not drawn) | 1 | 14 | -8 | -8 | -5 | 0 | . | .
Cc1ccc(S(=O)(=O)N2CCCCC2)cc1NS(=O)(=O)c1ccccc1F | . | 1 | . | . | . | 3 | . | .
